# Data taken from paper PMC10139733 (Journal of drug delivery science and technology, 2023).
# Where a name gives a salt, the structure may show the parent alone.
# How the values were obtained:
# [1] = Screening solubility of sorafenib in oils, surfactants and cosolvents; type: physicochemical; details: 37 °C, thermodynamic from solid
# Caco-2 cells monolayer = test: In vitro transport across the Caco-2 cells monolayer; type: in vitro ADME; details: 80 μg/mL equivalent drug, up to 240 min
# Outline: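 Caco-2 cells in RPMI with 10% FBS and 1% penicillin/streptomycin (37 °C, 5% CO2) seeded at 10 × 10⁴ cells/insert on Geltrex-coated 0.3 μm polycarbonate inserts, fed every 2 days for 21 days. Only monolayers with TEER > 300 Ω·cm² were used. Test compound was dispersed in medium and applied apically. Basolateral samples at 30–240 min were replaced with warm medium. Three inserts per time point; HPLC.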
structure (smiles),measurement,setting,value
"CNC(=O)c1cc(Oc2ccc(NC(=O)Nc3ccc(Cl)c(C(F)(F)F)c3)cc2)ccn1 [sorafenib, Sorafenib tosylate]",solubility at 24 h,"[1]; capmul MCM (oil), oil or lipid",5160 ± 800 µg/mL
same,solubility at 24 h,"[1]; captex 355 (oil), oil or lipid",42.8 ± 7.6 µg/mL
same,solubility at 24 h,"[1]; carpyol 90 (oil), oil or lipid",279 ± 6.5 µg/mL
same,solubility at 24 h,"[1]; corn oil, oil or lipid",53 ± 13.7 µg/mL
same,solubility at 24 h,"[1]; ethanol (cosolvent), organic solvent or mixture",5800 ± 800 µg/mL
same,solubility at 24 h,"[1]; isopropyl myristate (oil), oil or lipid",37.9 ± 7.2 µg/mL
same,solubility at 24 h,"[1]; labrafil M 1944 CS (oil), oil or lipid",350 ± 50 µg/mL
same,solubility at 24 h,"[1]; labrafil M 2125 CS (oil), oil or lipid",279 ± 44.9 µg/mL
same,solubility at 24 h,"[1]; lauroglycol (oil), oil or lipid",298 ± 184 µg/mL
same,solubility at 24 h,"[1]; mineral oil, oil or lipid",47.6 ± 25.2 µg/mL
same,solubility at 24 h,"[1]; olive oil, oil or lipid",35 ± 0.6 µg/mL
same,solubility at 24 h,"[1]; peceol (oil), oil or lipid",900 ± 500 µg/mL
same,solubility at 24 h,"[1]; soybean oil, oil or lipid",64 ± 49.3 µg/mL
same,solubility at 24 h,"[1]; triacetin (oil), oil or lipid",113 ± 62.5 µg/mL
same,"Penetration of sorafenib across the monolayer, apical to basolateral",Caco-2 cells monolayer,absolutely no penetration
